Measurements from ChEMBL document CHEMBL4028902, “Azetidine and Piperidine Carbamates as Efficient, Covalent Inhibitors of Monoacylglycerol Lipase” (J Med Chem, 2017).
pIC50: −log10 of the molar value.

Columns and labels:
[1] = target: T1, Monoglyceride lipase (Homo sapiens) (UniProt Q99685); assay: Ratio of Kinact to Ki for human recombinant MAGL using 7-HCA as substrate after 60 mins by fluorescence assay
T1 sequence (whole entry): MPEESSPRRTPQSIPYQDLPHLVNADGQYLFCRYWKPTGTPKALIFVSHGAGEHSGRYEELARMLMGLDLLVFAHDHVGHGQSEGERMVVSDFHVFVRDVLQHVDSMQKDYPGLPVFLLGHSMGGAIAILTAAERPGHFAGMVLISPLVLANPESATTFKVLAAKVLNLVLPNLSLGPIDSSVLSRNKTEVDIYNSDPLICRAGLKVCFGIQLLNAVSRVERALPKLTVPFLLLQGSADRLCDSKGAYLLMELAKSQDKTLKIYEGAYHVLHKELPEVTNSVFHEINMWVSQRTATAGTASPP
Summary of the method: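 Run as the MAGL 7-HCA assay, but substrate added with no preincubation (T = 0), fluorescence read every minute at decreasing compound concentrations to give progress curves. kobs from each curve; kinact/KI from a plot of kobs against compound concentration.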

[2] = Lipophilicity, log D of the compound; type: physicochemical; details: octanol/water
[3] = target: T2, Monoglyceride lipase (Homo sapiens, UniProt Q99685); assay: Inhibition of human recombinant MAGL using 7-HCA as substrate preincubated for 30 mins followed by substrate addition measured after 60 mins by fluorescence assay
T2 sequence (Q99685 whole entry): T1 sequence (whole entry)
Summary of the method: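 Reaction started with 7-HCA (5 μM final), run 60 min, fluorescence Ex/Em 340/465. Percent inhibition versus no-compound and full-inhibition controls; IC50 from four-parameter fit.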

[4] = target: T3, Fatty-acid amide hydrolase 1 (Homo sapiens, UniProt O00519); assay: Inhibition of human recombinant FAAH using arachidonoyl-AMC as substrate preincubated for 30 mins followed by substrate addition measured after 60 mins by fluorescence assay
T3 sequence (O00519 whole entry): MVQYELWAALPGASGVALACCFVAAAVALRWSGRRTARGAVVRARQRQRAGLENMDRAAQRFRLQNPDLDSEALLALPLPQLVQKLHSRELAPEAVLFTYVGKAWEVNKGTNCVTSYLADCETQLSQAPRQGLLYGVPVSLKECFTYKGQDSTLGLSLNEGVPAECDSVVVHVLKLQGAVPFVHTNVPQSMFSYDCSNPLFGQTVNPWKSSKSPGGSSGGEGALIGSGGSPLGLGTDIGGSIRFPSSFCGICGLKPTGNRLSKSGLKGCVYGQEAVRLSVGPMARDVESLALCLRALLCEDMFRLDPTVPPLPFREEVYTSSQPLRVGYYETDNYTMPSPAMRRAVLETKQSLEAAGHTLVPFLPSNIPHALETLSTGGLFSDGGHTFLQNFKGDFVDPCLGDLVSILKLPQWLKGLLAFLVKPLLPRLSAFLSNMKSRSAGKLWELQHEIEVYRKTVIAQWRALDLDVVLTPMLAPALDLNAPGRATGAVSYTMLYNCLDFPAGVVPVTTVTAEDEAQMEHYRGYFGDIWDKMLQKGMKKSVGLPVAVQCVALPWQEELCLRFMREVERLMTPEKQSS
Summary of the method: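 Human recombinant FAAH (0.0125 unit final) in 50 mM Tris pH 9.0, 1 mM EDTA, preincubated 30 min at room temperature with compound (final 30 μM–0.3 nM). Arachidonoyl-AMC added (5 μM final), reaction run 60 min, fluorescence Ex/Em 355/460. Percent inhibition versus no-compound and full-inhibition controls.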

| Ratio [1] | logD [2] | pIC50 [3] | pIC50 [4] | SMILES |
| --- | --- | --- | --- | --- |
| 329000 M⁻¹ s⁻¹ | 2.8 | 9.13 | 5.96 | O=C(OC(C(F)(F)F)C(F)(F)F)N1CC(c2ccn(-c3cnccn3)n2)C1 |
| 791000 M⁻¹ s⁻¹ | 4.4 | 9.39 | 6.80 | O=C(OC(C(F)(F)F)C(F)(F)F)N1CC(c2ccn(Cc3ccccc3)n2)C1 |
| 18000 M⁻¹ s⁻¹ | 2.9 | 8.49 | 5.60 | O=C(OC(C(F)(F)F)C(F)(F)F)N1CC(N2CCN(c3ncccn3)CC2)C1 |
| 840000 M⁻¹ s⁻¹ | 4.2 | 9.42 | 6.38 | O=C(OC(C(F)(F)F)C(F)(F)F)N1CC(c2nc(-c3ccccc3)no2)C1 |
| 293000 M⁻¹ s⁻¹ | 5.7 | 9.52 | 6.31 | O=C(OC(C(F)(F)F)C(F)(F)F)N1CC(c2cc(-c3ccccc3)n(-c3ccccc3)n2)C1 |
| 4050 M⁻¹ s⁻¹ | 2.4 | 7.41 | < 4.70 | Cn1ccc(C2CN(C(=O)OC(C(F)(F)F)C(F)(F)F)C2)n1 |
| 121000 M⁻¹ s⁻¹ | 3 | 8.72 | < 4.52 | O=C(OC(C(F)(F)F)C(F)(F)F)N1CC(c2ccnc(N3CCOCC3)n2)C1 |
| 978000 M⁻¹ s⁻¹ | 4.6 | 9.74 | 6.17 | O=C(OC(C(F)(F)F)C(F)(F)F)N1CC(c2ccn(-c3ccc(F)c(F)c3)n2)C1 |
| 102000 M⁻¹ s⁻¹ | 3.2 | 8.72 | 5.03 | O=C(OC(C(F)(F)F)C(F)(F)F)N1CC(c2ccn(C3CCOCC3)n2)C1 |
